From ChEMBL document CHEMBL1127433, “N6-substituted adenosine receptor agonists. Synthesis and pharmacological activity as potent antinociceptive agents” (J Med Chem, 1994)
Calls of active or inactive are those of the source. The calls are words filed in the database; no cut-off is given here.

Columns and labels:
Adenosine A2 receptor = Adenosine A2 receptor (Rattus norvegicus, UniProt P29276+P30543); experiment: Binding affinity for adenosine A2 receptor in vitro using rat striatal membrane.; assay type: cell membranes
How it was run: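 Rat striatal membranes in 50 mM Tris-HCl, 10 mM MgCl2, pH 7.7, adenosine deaminase treated (1 U/mL, 30 min). Incubated with [3H]NECA (4 nM, 50 μL) plus 0.11 μM cyclopentyladenosine and competitor for 60 min at 25 °C. Nonspecific binding defined with 5 μM NECA. GF/B filtration, scintillation counting, triplicate. IC50 from log-logit regression, Ki via Cheng-Prusoff, one experiment.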

Adenosine receptor A1 [1] = biological target: T1, Adenosine receptor A1 (Rattus norvegicus, UniProt P25099); experiment: Binding affinity for adenosine A1 receptor in vitro using rat brain membranes.; assay type: cell membranes
T1 sequence (P25099 whole entry): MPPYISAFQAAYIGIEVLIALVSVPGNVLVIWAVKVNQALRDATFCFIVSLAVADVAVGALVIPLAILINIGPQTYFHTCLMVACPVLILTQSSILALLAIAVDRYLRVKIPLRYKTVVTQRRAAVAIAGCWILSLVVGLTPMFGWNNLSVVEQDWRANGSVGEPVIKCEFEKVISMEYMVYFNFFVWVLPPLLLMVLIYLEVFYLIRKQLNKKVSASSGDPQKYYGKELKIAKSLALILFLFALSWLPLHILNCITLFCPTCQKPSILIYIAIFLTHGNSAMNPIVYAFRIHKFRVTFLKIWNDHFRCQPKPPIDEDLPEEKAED
How it was run: (§1)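 Whole rat brain membranes, homogenized in 50 mM Tris-HCl pH 7.4 and spun at 1090g then 48000g, pretreated with adenosine deaminase 1 U/mL for 30 min. Nonspecific binding defined with 10 μM PIA. Separated by GF/B filtration and scintillation counted, in triplicate. IC50 from log-logit regression, Ki via Cheng-Prusoff, one experiment.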

[2] = biological target: T2, Adenosine A2 receptor (Rattus norvegicus) (UniProt P29276+P30543); experiment: Percent displacement from adenosine A2 receptor at 10e-5 M in rat striatal membrane in vitro.; assay type: cell membranes
[3] = biological target: T3, Adenosine receptor A1 (Rattus norvegicus) (UniProt P25099); experiment: Percent displacement from adenosine A1 receptor at 10e-7 M in rat brain membrane in vitro.; assay type: cell membranes
T3 sequence (whole entry): T1 sequence (P25099 whole entry)

[4] = biological target: T3, Adenosine receptor A1 (Rattus norvegicus); experiment: Percent displacement from adenosine A1 receptor at 10e-5 M in rat brain membrane in vitro.; assay type: cell membranes
[5] = biological target: T2, Adenosine A2 receptor (Rattus norvegicus); experiment: Percent displacement from adenosine A2 receptor at 10e-7 M in rat striatal membrane in vitro.; assay type: cell membranes; conditions: Striatum
Mus musculus [6] = experiment: Effective dose of compound for phenylbenzoquinone-Induced writhing in mice after peroral administration expressed as analgesic activity; Not calculated; assay type: functional; conditions: po
How it was run: (§2)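 Mice dosed orally (0.5 mL/20 g); 1 h later given 0.02% phenylbenzoquinone in hydroalcoholic solution ip (0.20-0.24 mL). Writhings and stretches counted from minute 5 to minute 10. Six animals per group. Inhibition taken against the control mean; ED50 (50% decrease) by linear regression.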

Mus musculus [7] = experiment: Effective dose for phenylbenzoquinone-induced writhing in mice after peroral administration expressed as analgesic activity.; assay type: functional; conditions: po; how it was run: as §2
Adenosine receptor A1 [8] = biological target: T1, Adenosine receptor A1; experiment: Binding affinity for adenosine A1 receptor in rat brain membrane; assay type: cell membranes
How it was run: as §1, with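 “U/mL for 30 min. Incubated with 2.5 nM [3H]PIA and competitor at 20 °C” for “U/mL”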

Mus musculus [9] = experiment: Effective dose of compound for phenylbenzoquinone-Induced writhing in mice after peroral administration expressed as analgesic activity; Inactive; assay type: functional, organism-based; how it was run: as §2
Mus musculus [10] = experiment: Effective dose of compound for phenylbenzoquinone-Induced writhing in mice after peroral administration expressed as analgesic activity; Not dose dependent; assay type: functional; conditions: po; how it was run: as §2

Structure (SMILES)	Ki (Adenosine A2 receptor) [nM]	Ki (Adenosine receptor A1 [1]) [nM]	Displacement [2] [%]	Displacement [3] [%]	Displacement [4] [%]	Displacement [5] [%]	Ki (Adenosine receptor A1 [8]) [nM]	ED50 (Mus musculus [6]) [mg/kg]	ED50 (Mus musculus [7]) [mg/kg]	ED50 (Mus musculus [9])	ED50 (Mus musculus [10]) [mg/kg]
O=C(NC1CC1)[C@H]1O[C@@H](n2cnc3c(NCCc4c[nH]c5ccccc45)ncnc32)[C@H](O)[C@@H]1O	560		68	91	100	29	7.9		34.9		
CC(C)(CO)NC(=O)[C@H]1OC(n2cnc3c(NCCc4cn(Cc5ccc(Cl)cc5)c5ccccc45)ncnc32)[C@H](O)[C@@H]1O (stereo partly specified)			50	5	79	0				inactive	
Cc1ccc(C)c(Cn2c(-c3ccccc3)c(CCNc3ncnc4c3ncn4C3O[C@H](C(=O)NC4CC4)[C@@H](O)[C@H]3O)c3ccccc32)c1 (stereo partly specified)			23	6	31	0					> 30
CCNC(=O)[C@H]1OC(n2cnc3c(NCCc4cn(Cc5cc(C)ccc5C)c5ccccc45)ncnc32)[C@H](O)[C@@H]1O (stereo partly specified)	660	160	86	38	92	12					< 2
COCCNC(=O)[C@H]1O[C@@H](n2cnc3c(NCCc4cn(Cc5ccc(Cl)cc5)c5ccccc45)ncnc32)[C@H](O)[C@@H]1O	> 10000	890	36	13	90	0				inactive	
OC[C@H]1OC(n2cnc3c(NCCc4cn(Cc5ccccc5)c5ccccc45)ncnc32)[C@H](O)[C@@H]1O (stereo partly specified)	250	50	95	67	100	30					> 30
Cc1ccc(C)c(Cn2cc(CCNc3ncnc4c3ncn4[C@@H]3O[C@H](C(N)=O)[C@@H](O)[C@H]3O)c3ccccc32)c1	2600	510	61	17	87	0			> 30		
Cc1ccc(C)c(Cn2cc(CC(C)Nc3ncnc4c3ncn4C3O[C@H](C(=O)NC4CC4)[C@@H](O)[C@H]3O)c3ccccc32)c1 (stereo partly specified)	2200	180	84	21	96	9			3.6		
CSc1ccc2c(c1)c(CCNc1ncnc3c1ncn3C1O[C@H](C(=O)NC3CC3)[C@@H](O)[C@H]1O)cn2Cc1cc(C)ccc1C (stereo partly specified)			76	13	82	8					> 10

Further lines, with some results ahead:

Ki (Adenosine A2 receptor) [nM]	Ki (Adenosine receptor A1 [1]) [nM]	Displacement [2] [%]	Displacement [3] [%]	Displacement [4] [%]	Displacement [5] [%]	Ki (Adenosine receptor A1 [8]) [nM]	Structure (SMILES)	ED50 (Mus musculus [6]) [mg/kg]	ED50 (Mus musculus [7]) [mg/kg]	ED50 (Mus musculus [9])	ED50 (Mus musculus [10]) [mg/kg]
182	29	99	63	100	46		O=C(NC1CC1)[C@H]1O[C@@H](n2cnc3c(NCCc4cn(Cc5cccc([N+](=O)[O-])c5)c5ccccc45)ncnc32)[C@H](O)[C@@H]1O	< 10			
		92	40	96	23		O=C(NC1CC1)[C@H]1OC(n2cnc3c(NCCc4cn(Cc5ccc(Br)cc5F)c5ccccc45)ncnc32)[C@H](O)[C@@H]1O (stereo partly specified)			inactive	
820	160	83	29	96	13		Cc1ccc(Cn2cc(CCNc3ncnc4c3ncn4C3O[C@H](C(=O)NC4CC4)[C@@H](O)[C@H]3O)c3ccccc32)cc1C (stereo partly specified)				> 30
1400	140	81	52	100	24		O=C(NC1CC1)[C@H]1OC(n2cnc3c(NCCc4cn(Cc5ccc(Cl)c(Cl)c5)c5ccccc45)ncnc32)[C@H](O)[C@@H]1O (stereo partly specified)				> 30
1400		76	20	93	8	370	O=C(NC1CC1)[C@H]1O[C@@H](n2cnc3c(NCCc4cn(Cc5cccc6ccccc56)c5ccccc45)ncnc32)[C@H](O)[C@@H]1O		2.4		
340	130	89	37	97	21		Cc1ccc(Cn2cc(CCNc3ncnc4c3ncn4C3O[C@H](C(=O)NC4CC4)[C@@H](O)[C@H]3O)c3ccccc32)cc1 (stereo partly specified)				< 3
		79	49	100	23		O=C(NC1CC1)[C@H]1OC(n2cnc3c(NCCc4cn(Cc5ccc(Cl)cc5)c5ccc(Cl)cc45)ncnc32)[C@H](O)[C@@H]1O (stereo partly specified)			inactive	
183	26	98	78	97	30		O=C(NC1CC1)[C@H]1O[C@@H](n2cnc3c(NCCc4cn(Cc5cccnc5)c5ccccc45)ncnc32)[C@H](O)[C@@H]1O				> 30
		83	64	95	25		C#CCn1cc(CCNc2ncnc3c2ncn3C2O[C@H](C(=O)NC3CC3)[C@@H](O)[C@H]2O)c2ccccc21 (stereo partly specified)				< 10
190	67	87	45	97	25		O=C(NC1CC1)[C@H]1OC(n2cnc3c(NCCc4cn(CC5CC5)c5ccccc45)ncnc32)[C@H](O)[C@@H]1O (stereo partly specified)				> 10
		95	83	100	51		CN(C)CCn1cc(CCNc2ncnc3c2ncn3C2O[C@H](C(=O)NC3CC3)[C@@H](O)[C@H]2O)c2ccccc21 (stereo partly specified)				> 60
